Experimental data from ChEMBL document CHEMBL4368858, “Search for a 5-CT alternative. In vitro and in vivo evaluation of novel pharmacological tools: 3-(1-alkyl-1H-imidazol-5-yl)-1H-indole-5-carboxamides, low-basicity 5-HT7 receptor agonists” (Medchemcomm, 2018).
Activity calls are given as the source filed them.

Legend:
[1] = target: T1, 5-hydroxytryptamine receptor 1A (Homo sapiens, UniProt P08908); assay: Displacement of [3H]-8-OH-DPAT from recombinant human 5HT1A receptor expressed in HEK293 cells measured after 1 hr by microbeta counting method; assay type: cell-based
T1 sequence (P08908 whole entry): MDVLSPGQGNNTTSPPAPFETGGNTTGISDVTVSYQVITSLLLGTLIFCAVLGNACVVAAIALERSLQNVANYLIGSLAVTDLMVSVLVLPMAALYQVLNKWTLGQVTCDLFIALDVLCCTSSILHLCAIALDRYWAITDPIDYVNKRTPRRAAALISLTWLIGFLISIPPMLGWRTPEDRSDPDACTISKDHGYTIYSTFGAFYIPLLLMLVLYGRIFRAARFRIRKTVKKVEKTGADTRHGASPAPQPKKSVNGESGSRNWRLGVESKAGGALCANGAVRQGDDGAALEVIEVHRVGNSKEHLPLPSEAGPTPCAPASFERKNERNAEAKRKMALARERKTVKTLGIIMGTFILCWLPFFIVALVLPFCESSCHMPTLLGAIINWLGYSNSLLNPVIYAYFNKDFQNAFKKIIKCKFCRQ
Summary of the method: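 Cloned human 5-HT1A receptor stably expressed in HEK-293 cells; displacement of [3H]-8-OH-DPAT.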

[2] = target: T2, 5-hydroxytryptamine receptor 6 (Homo sapiens, UniProt P50406); assay: Displacement of [3H]-LSD from recombinant human 5HT6 receptor expressed in HEK293 cells measured after 1 hr by microbeta counting method; assay type: cell-based
Summary of the method: (§1)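 Radioligand displacement on cloned human receptors stably expressed in HEK-293 cells, except 5-HT2A, which was expressed in CHO cells. Radioligands: [3H]-LSD for 5-HT6, [3H]-5-CT for 5-HT7, [3H]-ketanserin for 5-HT2A, [3H]-raclopride for D2.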

[3] = target: 5-hydroxytryptamine receptor 7 (Homo sapiens, UniProt P34969); assay: Displacement of [3H]-5-CT from recombinant human 5HT7b receptor expressed in HEK293 cells measured after 1 hr by microbeta counting method; assay type: cell-based; summary of the method: as §1
Homo sapiens = species: Homo sapiens; assay: Selectivity ratio of Ki for displacement of [3H]-8-OH-DPAT from recombinant human 5HT1A receptor expressed in HEK293 cell membranes to Ki for displacement of [3H]-5-CT from recombinant human 5HT7b receptor expressed in HEK293 cell membranes
Cytochrome P450 3A4 = Cytochrome P450 3A4 (Homo sapiens, UniProt P08684); assay: Inhibition of CYP3A4 (unknown origin) using beetle D-luciferin as substrate by CYP450-Glo assay; assay type: ADME
Cytochrome P450 2D6 = Cytochrome P450 2D6 (Homo sapiens, UniProt P10635); assay: Inhibition of CYP2D6 (unknown origin) using beetle D-luciferin as substrate by CYP450-Glo assay; assay type: ADME
[4] = Drug metabolism in mouse liver microsomes measured after 120 mins in presence of NADPH generating system by UPLC analysis; assay type: ADME, Microsome; settings: read-out: Drug metabolism
Summary of the method: (§2)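 Incubation with human, rat or mouse liver microsomes for 120 min at 37 °C with an NADPH regeneration system. Reaction mixtures analysed by UPLC for metabolites and % substrate metabolized.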

CYP2C9 = CYP2C9 (Homo sapiens, UniProt P11712); assay: Inhibition of CYP2C9 (unknown origin) assessed as residual activity at 25 uM using beetle D-luciferin as substrate by CYP450-Glo assay relative to control; assay type: ADME; settings: CYP2C9 enzyme (unknown origin), probe beetle D-luciferin, read-out: Activity
Summary of the method: (§3)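 Luminescent P450-Glo assays for CYP3A4, CYP2D6 and CYP2C9 run per the kit protocol. Triplicate wells, final concentrations 0.01–25 μM, same across all three isoforms. Activity given as % of control.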

[5] = target: T3, 5-hydroxytryptamine receptor 2A (Homo sapiens, UniProt P28223); assay: Displacement of [3H]-ketanserin from recombinant human 5HT2A receptor expressed in CHOK1 cells measured after 1 hr by microbeta counting method; assay type: cell-based; summary of the method: as §1
[6] = Mutagenicity in Salmonella typhimurium TA100 assessed as revertant colonies at 10 uM by Ames test; assay type: toxicity; settings: salmonella enterica subsp. enterica serovar typhimurium
Summary of the method: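 Ames microplate fluctuation assay with S. typhimurium TA100 in 384-well format, run in triplicate. Medium control baseline defined as mean revertants in growth medium + 1% DMSO plus one SD. Positive wells counted; a 2-fold increase over baseline flagged as a mutagen alert.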

[7] = Drug metabolism in rat liver microsomes measured after 120 mins in presence of NADPH generating system by UPLC analysis; assay type: ADME, Microsome; settings: for metabolised at 2 h: liver microsomes, read-out: Drug metabolism; summary of the method: as §2
D(2) dopamine receptor = D(2) dopamine receptor (Homo sapiens, UniProt P14416); assay: Displacement of [3H]-raclopride from recombinant human D2LR receptor expressed in HEK293 cells measured after 1 hr by microbeta counting method; assay type: cell-based; summary of the method: as §1
CYP3A4 = CYP3A4 (Homo sapiens, UniProt P08684); assay: Inhibition of CYP3A4 (unknown origin) assessed as residual activity at 10 uM using beetle D-luciferin as substrate by CYP450-Glo assay relative to control; assay type: ADME; settings: CYP3A4 enzyme (unknown origin), probe beetle D-luciferin, read-out: Activity; summary of the method: as §3
P-glycoprotein (ABCB1) = P-glycoprotein (ABCB1) (Homo sapiens, UniProt P08183); assay: Inhibition of recombinant human membrane bound Pgp assessed as basal ATP consumption at 100 uM after 40 mins by Pgp-Glo luminescence assay relative to control; set-up: scale not given: the % may be the effect or the level left; settings: read-out: Activity
Summary of the method: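 Pgp-Glo luminescence assay measuring Pgp ATP consumption. Compounds incubated with Pgp membranes at 100 μM for 40 min at 37 °C in triplicate. Na3VO4 (100 μM) used as reference inhibitor and verapamil (200 μM) as stimulator; basal activity taken as the vanadate-versus-untreated signal difference.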

CYP2D6 = CYP2D6 (Homo sapiens, UniProt P10635); assay: Inhibition of CYP2D6 (unknown origin) assessed as residual activity at 10 uM using beetle D-luciferin as substrate by CYP450-Glo assay relative to control; assay type: ADME; settings: CYP2D6 enzyme (unknown origin), probe beetle D-luciferin, read-out: Activity; summary of the method: as §3
[8] = Drug metabolism in human liver microsomes measured after 120 mins in presence of NADPH generating system by UPLC analysis; assay type: ADME, Microsome; settings: for Drug metabolism: microsomes, 2 h; summary of the method: as §2
[9] = target: T2, 5-hydroxytryptamine receptor 6; assay: Displacement of [3H]LSD from human recombinant 5-HT6 receptor after 120 mins by scintillation counting analysis
Summary of the method: (§4)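 Cloned human 5-HT6 receptor stably expressed in HEK-293 cells; displacement of [3H]-LSD.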

[10] = target: T1, 5-hydroxytryptamine receptor 1A; assay: Displacement of [3H]8-OH-DPAT from recombinant human 5-HT1A receptor after 60 mins by scintillation counting analysis
Summary of the method: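 Radioligand displacement at cloned human 5-HT1A receptor stably expressed in HEK-293 cells, with [3H]-8-OH-DPAT as the radioligand.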

[11] = target: T3, 5-hydroxytryptamine receptor 2A; assay: Displacement of [3H]ketanserin from recombinant human 5-HT2A receptor after 60 mins by scintillation counting analysis
Summary of the method: (§5)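 Cloned human 5-HT2A receptor stably expressed in CHO cells; displacement of [3H]-ketanserin.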

[12] = Permeability of the compound by PAMPA; assay type: ADME; settings: read-out: permeability
Summary of the method: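 Passive permeability measured on a pre-coated PAMPA plate system. Concentrations were quantified against calibration curves made by capillary electrophoresis with diode-array detection. The permeability coefficient Pe is reported in 10^-6 cm s^-1 as mean ± SD of triplicates.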

[13] = Retention time of the compound in rat liver microsomes in presence of NADPH generating system by UPLC analysis; assay type: ADME, Microsome
Summary of the method: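 Incubated with rat liver microsomes plus an NADPH regeneration system for 120 min at 37 °C. Reaction mixtures were analysed by UPLC to detect metabolites and their retention times.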

HEK293 = assay: Cytotoxicity against HEK293 cells assessed as reduction in cell viability at 1 uM after 72 hrs by MTS assay relative to control; settings: human, hek293, 72 h
[14] = target: T3, 5-hydroxytryptamine receptor 2A; assay: Displacement of [3H]ketanserin from recombinant human 5-HT2A receptor expressed in cell membrane after 1.5 hrs by scintillation counting analysis; assay type: cell membranes; summary of the method: as §5
[15] = target: 5-hydroxytryptamine receptor 5A (Homo sapiens, UniProt P47898); assay: Displacement of [3H]LSD from human recombinant 5-HT5A receptor expressed in cell membrane after 1.5 hrs by scintillation counting analysis; assay type: cell membranes
[16] = Hepatotoxicity against human HepG2 cells assessed as ATP level at 100 uM after 3 hrs by CellTiter-Glo luminescent cell viability assay relative to control; assay type: toxicity, cell-based; settings: read-out: Activity
Summary of the method: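 HepG2 cells exposed 3 h at 1, 10 and 100 μM. […] Run in quadruplicate; result given as % of control.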

Mus musculus [17] = assay: Anxiolytic-like activity in albino Swiss mouse assessed as reduction in stress-induced hyperthermia by measuring reduction in body temperature at 15 mg/kg administered 60 mins prior to testing measured for 15 mins; assay type: functional, organism-based
Summary of the method: (§6)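 Albino Swiss mice housed singly 24 h before test, dosed 1, 5 or 15 mg kg-1 60 min before test. Rectal temperature read to 0.1 °C at t = 0 (T1) and +15 min (T2) after transfer to a new cage. SIH taken as T2 − T1; T1 compared with vehicle for basal temperature effect. Groups of 8–10; one-way ANOVA with Dunnett's test.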

[18] = Toxicity in albino Swiss mouse assessed as effect on body temperature at 1 to 15 mg/kg; assay type: organism-based; settings: in vivo; summary of the method: as §6
Mus musculus [19] = assay: Reversal of MK-801-induced cognitive impairment in mouse assessed increase in novel object recognition at 1 mg/kg treated for 60 mins followed by MK-801 addition 30 mins prior to testing by novel object recognition test; assay type: functional, organism-based
Summary of the method: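 Mice adapted to an open field for 10 min. Next day: MK-801 0.3 mg kg-1 i.p. given 30 min before training, with the test compound given 60 min before MK-801. Training (T1) used two identical objects; in the retention trial 1 h later one object was replaced by a novel one. Exploration of each object was scored over 5 min. Means ± SEM.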

[20] = Retention time of the compound in mouse liver microsomes in presence of NADPH generating system by UPLC analysis; assay type: ADME, Microsome; summary of the method: as §2
[21] = target: T2, 5-hydroxytryptamine receptor 6; assay: Displacement of [3H]LSD from human recombinant 5-HT6 receptor expressed in cell membrane after 1.5 hrs by scintillation counting analysis; assay type: cell membranes; summary of the method: as §4

Sequence of D(2) dopamine receptor (P14416 whole entry): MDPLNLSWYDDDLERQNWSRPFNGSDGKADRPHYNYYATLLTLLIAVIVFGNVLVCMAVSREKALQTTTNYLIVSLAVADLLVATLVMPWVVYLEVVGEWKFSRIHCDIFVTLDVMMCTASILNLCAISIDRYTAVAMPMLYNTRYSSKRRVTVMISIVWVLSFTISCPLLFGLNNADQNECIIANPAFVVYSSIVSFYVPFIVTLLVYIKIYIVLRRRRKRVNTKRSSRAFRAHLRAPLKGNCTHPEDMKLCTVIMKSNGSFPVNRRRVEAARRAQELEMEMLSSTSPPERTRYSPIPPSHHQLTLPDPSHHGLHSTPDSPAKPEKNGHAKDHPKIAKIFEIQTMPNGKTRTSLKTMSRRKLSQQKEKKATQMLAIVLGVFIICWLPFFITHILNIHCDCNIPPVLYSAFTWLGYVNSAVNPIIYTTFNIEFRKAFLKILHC
Sequence of CYP2C9 (P11712 whole entry, canonical isoform): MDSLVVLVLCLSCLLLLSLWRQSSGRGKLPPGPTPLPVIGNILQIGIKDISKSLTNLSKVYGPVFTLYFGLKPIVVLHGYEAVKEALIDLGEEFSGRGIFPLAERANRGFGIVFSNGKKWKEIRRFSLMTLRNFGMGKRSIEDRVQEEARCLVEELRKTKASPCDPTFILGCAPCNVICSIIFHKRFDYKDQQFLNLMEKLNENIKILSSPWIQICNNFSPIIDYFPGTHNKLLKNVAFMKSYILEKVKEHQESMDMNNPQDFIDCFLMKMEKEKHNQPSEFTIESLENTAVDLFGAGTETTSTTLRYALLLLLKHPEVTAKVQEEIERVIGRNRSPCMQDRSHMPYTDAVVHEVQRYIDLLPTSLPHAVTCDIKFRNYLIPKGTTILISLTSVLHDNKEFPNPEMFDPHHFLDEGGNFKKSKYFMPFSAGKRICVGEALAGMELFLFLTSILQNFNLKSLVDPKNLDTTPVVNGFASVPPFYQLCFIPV
Sequence of 5-hydroxytryptamine receptor 7 (P34969 whole entry): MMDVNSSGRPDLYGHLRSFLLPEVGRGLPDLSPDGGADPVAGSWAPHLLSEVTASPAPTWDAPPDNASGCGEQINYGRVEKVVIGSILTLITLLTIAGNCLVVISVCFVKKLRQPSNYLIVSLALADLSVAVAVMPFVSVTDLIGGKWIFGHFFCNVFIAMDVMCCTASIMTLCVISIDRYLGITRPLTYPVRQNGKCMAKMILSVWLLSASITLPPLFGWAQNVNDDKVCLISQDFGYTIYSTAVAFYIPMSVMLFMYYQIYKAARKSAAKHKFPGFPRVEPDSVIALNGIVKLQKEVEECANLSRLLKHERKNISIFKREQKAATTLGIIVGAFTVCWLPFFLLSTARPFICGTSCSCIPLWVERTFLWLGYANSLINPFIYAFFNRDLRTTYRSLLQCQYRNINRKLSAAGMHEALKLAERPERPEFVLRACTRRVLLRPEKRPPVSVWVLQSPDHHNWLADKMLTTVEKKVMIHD
Sequence of CYP3A4 (P08684 whole entry): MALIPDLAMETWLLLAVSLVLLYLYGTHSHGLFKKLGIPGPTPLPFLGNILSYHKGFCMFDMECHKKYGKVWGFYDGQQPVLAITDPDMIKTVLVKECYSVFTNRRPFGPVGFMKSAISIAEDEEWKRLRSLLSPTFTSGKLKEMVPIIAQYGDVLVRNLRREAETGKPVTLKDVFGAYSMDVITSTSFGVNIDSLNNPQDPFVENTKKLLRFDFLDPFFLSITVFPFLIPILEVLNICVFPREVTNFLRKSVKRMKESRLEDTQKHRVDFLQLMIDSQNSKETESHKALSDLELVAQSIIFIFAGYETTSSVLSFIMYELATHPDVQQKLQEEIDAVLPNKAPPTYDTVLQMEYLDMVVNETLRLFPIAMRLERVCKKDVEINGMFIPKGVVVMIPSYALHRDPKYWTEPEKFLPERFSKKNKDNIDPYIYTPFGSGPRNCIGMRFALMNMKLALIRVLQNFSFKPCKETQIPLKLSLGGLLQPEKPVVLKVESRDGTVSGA
Sequence of CYP2D6 (P10635 whole entry): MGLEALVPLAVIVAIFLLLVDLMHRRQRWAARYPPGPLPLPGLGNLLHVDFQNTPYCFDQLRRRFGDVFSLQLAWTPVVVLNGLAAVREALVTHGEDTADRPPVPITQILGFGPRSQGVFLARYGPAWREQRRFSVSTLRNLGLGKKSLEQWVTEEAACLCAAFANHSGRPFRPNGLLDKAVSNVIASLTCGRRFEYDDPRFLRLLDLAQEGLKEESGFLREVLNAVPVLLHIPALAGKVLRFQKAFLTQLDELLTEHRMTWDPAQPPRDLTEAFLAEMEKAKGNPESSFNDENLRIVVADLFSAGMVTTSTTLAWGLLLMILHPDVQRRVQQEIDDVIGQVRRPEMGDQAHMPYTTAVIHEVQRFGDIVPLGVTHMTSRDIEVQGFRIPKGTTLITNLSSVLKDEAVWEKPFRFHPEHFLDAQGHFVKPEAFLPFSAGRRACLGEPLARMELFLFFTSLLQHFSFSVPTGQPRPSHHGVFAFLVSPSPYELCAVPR
Sequence of P-glycoprotein (ABCB1) (P08183 whole entry): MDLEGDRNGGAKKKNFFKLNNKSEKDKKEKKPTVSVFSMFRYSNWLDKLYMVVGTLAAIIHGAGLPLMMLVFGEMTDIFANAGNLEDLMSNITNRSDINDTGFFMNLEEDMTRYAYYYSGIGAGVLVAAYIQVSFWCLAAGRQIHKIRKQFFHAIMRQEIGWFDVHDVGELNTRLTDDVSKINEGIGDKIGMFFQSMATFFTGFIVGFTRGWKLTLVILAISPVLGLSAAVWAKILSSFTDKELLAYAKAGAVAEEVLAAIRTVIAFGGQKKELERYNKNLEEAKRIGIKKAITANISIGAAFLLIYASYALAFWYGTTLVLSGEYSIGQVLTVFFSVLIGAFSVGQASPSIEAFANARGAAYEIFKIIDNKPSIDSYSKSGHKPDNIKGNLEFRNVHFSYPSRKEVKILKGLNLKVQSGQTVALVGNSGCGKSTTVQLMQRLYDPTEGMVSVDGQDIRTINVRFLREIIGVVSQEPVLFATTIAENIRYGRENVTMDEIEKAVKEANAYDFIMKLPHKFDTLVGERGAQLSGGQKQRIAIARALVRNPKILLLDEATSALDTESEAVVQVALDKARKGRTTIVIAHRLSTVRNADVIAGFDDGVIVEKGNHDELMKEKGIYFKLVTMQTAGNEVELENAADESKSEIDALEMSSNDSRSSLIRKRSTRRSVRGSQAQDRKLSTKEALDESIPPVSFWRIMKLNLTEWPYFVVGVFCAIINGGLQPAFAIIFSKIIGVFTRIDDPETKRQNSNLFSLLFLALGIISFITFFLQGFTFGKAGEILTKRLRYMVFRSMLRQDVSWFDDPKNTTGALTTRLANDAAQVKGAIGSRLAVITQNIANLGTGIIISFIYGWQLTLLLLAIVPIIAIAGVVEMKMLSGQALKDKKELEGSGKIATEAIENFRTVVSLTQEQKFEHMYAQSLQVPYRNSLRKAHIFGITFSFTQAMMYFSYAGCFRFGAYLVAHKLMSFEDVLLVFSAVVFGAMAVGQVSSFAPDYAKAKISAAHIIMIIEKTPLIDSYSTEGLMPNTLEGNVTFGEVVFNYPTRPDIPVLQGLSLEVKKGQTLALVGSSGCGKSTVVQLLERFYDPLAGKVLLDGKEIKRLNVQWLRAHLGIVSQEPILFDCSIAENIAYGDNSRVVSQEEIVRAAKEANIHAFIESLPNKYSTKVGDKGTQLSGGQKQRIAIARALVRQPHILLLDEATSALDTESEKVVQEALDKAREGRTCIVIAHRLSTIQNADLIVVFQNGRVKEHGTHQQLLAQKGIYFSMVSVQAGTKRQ
T3 sequence (P28223 whole entry): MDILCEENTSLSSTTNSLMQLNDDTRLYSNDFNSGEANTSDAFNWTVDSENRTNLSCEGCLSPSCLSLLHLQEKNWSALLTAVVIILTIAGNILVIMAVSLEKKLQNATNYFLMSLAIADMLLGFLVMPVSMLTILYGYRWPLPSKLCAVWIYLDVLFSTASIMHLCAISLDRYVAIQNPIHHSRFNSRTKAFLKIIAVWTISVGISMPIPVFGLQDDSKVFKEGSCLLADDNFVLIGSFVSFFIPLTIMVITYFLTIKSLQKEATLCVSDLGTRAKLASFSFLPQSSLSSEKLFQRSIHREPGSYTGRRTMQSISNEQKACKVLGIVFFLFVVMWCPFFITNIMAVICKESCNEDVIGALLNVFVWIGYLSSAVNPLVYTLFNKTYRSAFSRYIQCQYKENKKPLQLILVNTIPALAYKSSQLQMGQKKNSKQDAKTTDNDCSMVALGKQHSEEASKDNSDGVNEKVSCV
T2 sequence (P50406 whole entry): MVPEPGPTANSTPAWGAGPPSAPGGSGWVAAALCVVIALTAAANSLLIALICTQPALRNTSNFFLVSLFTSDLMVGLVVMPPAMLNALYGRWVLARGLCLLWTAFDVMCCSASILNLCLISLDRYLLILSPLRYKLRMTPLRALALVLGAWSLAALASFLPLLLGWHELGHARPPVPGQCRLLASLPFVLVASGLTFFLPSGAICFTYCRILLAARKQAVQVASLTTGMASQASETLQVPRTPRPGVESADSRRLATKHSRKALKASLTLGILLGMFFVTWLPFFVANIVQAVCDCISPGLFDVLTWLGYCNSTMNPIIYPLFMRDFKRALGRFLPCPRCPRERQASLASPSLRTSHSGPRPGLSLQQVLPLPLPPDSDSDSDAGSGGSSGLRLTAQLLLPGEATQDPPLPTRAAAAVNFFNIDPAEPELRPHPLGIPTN
Sequence of Cytochrome P450 3A4 (P08684 whole entry): as the sequence (P08684 whole entry) above
Sequence of 5-hydroxytryptamine receptor 5A (P47898 whole entry): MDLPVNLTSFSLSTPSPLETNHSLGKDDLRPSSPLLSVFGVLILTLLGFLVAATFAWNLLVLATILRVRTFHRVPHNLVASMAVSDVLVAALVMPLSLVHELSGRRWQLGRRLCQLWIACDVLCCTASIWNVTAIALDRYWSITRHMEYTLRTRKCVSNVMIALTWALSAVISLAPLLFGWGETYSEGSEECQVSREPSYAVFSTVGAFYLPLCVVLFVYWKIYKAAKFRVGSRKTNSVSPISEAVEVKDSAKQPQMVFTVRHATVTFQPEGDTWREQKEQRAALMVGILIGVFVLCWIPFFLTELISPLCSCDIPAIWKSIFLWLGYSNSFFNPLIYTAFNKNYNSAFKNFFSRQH

Compound | Ki [1] | Ki [2] | Ki [3] | metabolised at 2 h [4] | activity at 25 µM (CYP2C9) | Ki [5] | Activity [6] | Ki (D(2) dopamine receptor) | activity at 10 µM (CYP3A4) | activity at 40 min, 100 µM (P-glycoprotein (ABCB1)) | activity at 10 µM (CYP2D6) | other results
Cn1cncc1-c1c[nH]c2ccc(C(N)=O)cc12 | 0.22 µM | 6.91 µM | 0.006 µM | 9% | 37.2% | > 10 µM | 12.3 | 5.56 µM | 29.4% | 60% | 55% | Ratio Ki (Homo sapiens): 37; IC50 (Cytochrome P450 3A4): 3.53 µM; IC50 (Cytochrome P450 2D6): 27.6 µM; Drug metabolism ([7]; microsomes, 2 h): Metabolite_Notdetected; Drug metabolism [8]: Metabolite_Notdetected
Cc1nn(C)c(C)c1-c1cccc(CCN(C)C)c1 |  |  |  |  |  |  |  |  |  |  |  | Ki [9]: > 1 µM; Ki [10]: 0.7 µM; Ki [11]: > 1 µM
NCCc1c[nH]c2ccc(C(N)=O)cc12 |  |  |  | 2% | 78.7% |  | 4 |  | 95.7% | 26.3% | 108% | Papp [12]: 3.54 ×10⁻⁶ cm/s; Retention_time [13]: 1.62 min; metabolised at 2 h [7]: 20%; metabolised at 2 h ([8]; liver microsomes, read-out: Drug metabolism): 26%
N#CC(C#N)=NNc1cccc(Cl)c1 [CARBONYL CYANIDE M-CHLOROPHENYLHYDRAZONE] |  |  |  |  |  |  |  |  |  |  |  | Activity (HEK293): 40%
CCn1cncc1-c1c[nH]c2ccc(S(N)(=O)=O)cc12 | > 10 µM | 7.27 µM | 6.42 µM |  |  | > 10 µM |  | > 10 µM |  |  |  | 
N#Cc1ccc(CNC(=O)CCCCCN2CCN(c3ccccc3-c3ccccc3)CC2)cc1 |  |  |  |  |  |  |  |  |  |  |  | Ki [14]: 0.626 µM; Ki [15]: 0.178 µM
CCn1cncc1-c1c[nH]c2ccc(I)cc12 |  | 1.67 µM |  |  |  | > 10 µM |  | 4.85 µM |  |  |  | 
CCn1cncc1-c1c[nH]c2ccc(C(N)=O)cc12 |  | > 10 µM |  | 14% | 104% | > 10 µM | 5.6 | > 10 µM | 2.9% | 19.3% | 43.4% | viability at 3 h, 100 µM [16]: 102%; Ratio Ki (Homo sapiens): 25; Activity (Mus musculus [17]): Active; Activity [18]: Non-Toxic; IC50 (Cytochrome P450 3A4): 0.31 µM; IC50 (Cytochrome P450 2D6): 7.47 µM; Activity (Mus musculus [19]): Active; Papp [12]: 2.78 ×10⁻⁶ cm/s; metabolised at 2 h [7]: 7%; Retention_time [20]: 1.6 min; Drug metabolism [8]: Metabolite_Notdetected
CCn1cncc1-c1c[nH]c2ccc(C(=O)OC)cc12 | > 10 µM | 6.06 µM | 0.161 µM |  |  | > 10 µM |  | > 10 µM |  |  |  | 
c1ccc(-c2ccccc2N2CCNCC2)cc1 |  |  |  |  |  |  |  |  |  |  |  | Ki [14]: 1.19 µM; Ki [21]: 0.596 µM; Ki [15]: 0.076 µM
